Compounds with a hit are over-represented: about 1.4% of the library has one in this group of screens.
MOR-DOR ag-1: agonists of OPRM1-OPRD1 heterodimerization, primary screen, cell-based, luminescence; activation, % at 9.3 µM; Mu-type opioid receptor (Homo sapiens) + Delta-type opioid receptor (Homo sapiens), …; cells; 0.3% of 340,000 active; AID 504326, 2011
Target sequence (P35372 whole entry, looked up): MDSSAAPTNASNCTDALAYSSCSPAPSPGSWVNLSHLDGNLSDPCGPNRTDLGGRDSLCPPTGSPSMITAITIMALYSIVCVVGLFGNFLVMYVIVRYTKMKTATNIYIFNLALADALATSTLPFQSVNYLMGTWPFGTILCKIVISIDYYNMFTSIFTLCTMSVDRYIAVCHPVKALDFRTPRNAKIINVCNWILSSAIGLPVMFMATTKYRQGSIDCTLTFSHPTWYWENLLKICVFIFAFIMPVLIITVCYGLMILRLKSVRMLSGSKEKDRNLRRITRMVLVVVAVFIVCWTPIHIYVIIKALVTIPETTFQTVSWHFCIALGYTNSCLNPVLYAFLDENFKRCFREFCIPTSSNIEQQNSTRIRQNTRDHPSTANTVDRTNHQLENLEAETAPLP
Target sequence (P41143 whole entry, looked up): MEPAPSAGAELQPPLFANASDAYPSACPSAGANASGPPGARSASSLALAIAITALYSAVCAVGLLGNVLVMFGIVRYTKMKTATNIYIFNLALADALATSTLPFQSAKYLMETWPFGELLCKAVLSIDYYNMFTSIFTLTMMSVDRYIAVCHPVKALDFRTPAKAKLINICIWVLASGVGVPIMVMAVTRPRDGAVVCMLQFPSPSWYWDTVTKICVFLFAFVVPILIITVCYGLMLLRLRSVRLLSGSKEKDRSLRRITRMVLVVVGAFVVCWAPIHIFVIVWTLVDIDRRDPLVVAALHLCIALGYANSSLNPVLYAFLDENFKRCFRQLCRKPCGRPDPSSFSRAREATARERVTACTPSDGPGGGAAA
Lipid droplet: inhibitors of hepatocyte lipid droplet formation, primary screen, imaging, high-throughput imaging, BODIPY stain | 0.4% of 240,000 active | AML12 mouse hepatocytes, oleate lipid droplets | inhibition, % at 6.5 µM;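 active = lipid droplet intensity inhibited by at least 50%, with more than 500 cells counted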
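Technique: fluorescence imaging, 20x objective, two fields per well / Assay system: AML12 hepatocytes (mouse) / Measure: % inhibition of lipid droplet signal / Doses: 6.5 µM single-point dosing / Incubation: overnight exposure / Reagent: 100 µM oleic acid challenge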
OPRM1-OPRD1 inv: inverse agonists of MOR-DOR heterodimerization, primary screen, cell-based, luminescence | inhibition, % at 9.3 µM | Mu-type opioid receptor (Homo sapiens) + Delta-type opioid receptor (Homo sapiens), … | cell-based MOR-DOR heterodimer luminescence, inverse agonism | 0.21% of 340,000 active; in the data active = inhibition above about 22%, passing the limit was not always enough
HTR5A inv ctr: HTR5A inverse agonists in luminescence cell assay, primary screen, counter-screen for OPRM1-OPRD1 heterodimer inverse agonist project, full-deck HTS | inhibition, % at 9.3 µM | 0.083% of 340,000 active | HTR5A cell line, inverse agonism | AID 504634, 2011; in the data active = inhibition mostly above about 23%, no sharp cut-off; inactive = mostly below about 18%
HTR5A ag: HTR5A agonists in luminescence cell assay, primary screen, counter-screen for OPRM1-OPRD1 heterodimer agonist project, full-deck HTS; 5-hydroxytryptamine receptor 5A (Homo sapiens), P47898; activation, % at 9.3 µM; 0.61% of 340,000 active; cell-based; AID 504692, 2011; in the data active = activation mostly above about 9.5%, no sharp cut-off; inactive = mostly below about 7.6%
MOR-DOR ag-2: OPRM1-OPRD1 heterodimerization promoters, counter-screen for HTR5A agonist project, cell-based, luminescence | activation, % at 9.3 µM | 13% of 800 active | AID 504913, 2011 | shares compounds with HTR5A ag | U2OS counter-screen cells, complementation luminescence, 3 h
HTR5A ag conf: HTR5A agonists, retest of hits, confirmation, cell-based, luminescence | activation, % at 9.3 µM | 17% of 800 active | AID 504915, 2011 | shares compounds with HTR5A ag | HTR5A agonist cell assay; in the data active = activation above about 17%
Of the large screens only hits and unclear results are named; the others gave an inactive call (follow-up assays come after a bar, where shown); ! = not confirmed by another sample. Cut-off read from the data, not from the text of the source, unless noted: active = activation above about 18%; inactive = the rest.

COc1ccc(-c2c(-c3ccsc3)oc(=O)c3cc(OC)c(OC)cc23)cc1	HTR5A ag 23 (no result: Lipid droplet) | MOR-DOR ag-2 inactive | HTR5A ag conf inactive
CCn1nc(C)c(/C=N/NC(=O)c2ccoc2C)c1C	HTR5A ag 18 (no result: Lipid droplet) | MOR-DOR ag-2 inactive | HTR5A ag conf inactive
CCN(CC(=O)NCc1cccs1)C(=O)Cc1ccc(C)c(C)c1	none (no result: Lipid droplet)
O=C(Nc1nnc(S(=O)(=O)N2CCN(c3ccc(F)cc3)CC2)s1)c1ccccc1	none
CCN(CC)CCCNc1ccc(-c2nnc(-c3ccc(OCC(C)C)cc3)o2)cn1	HTR5A ag 18 | MOR-DOR ag-2 inactive | HTR5A ag conf inactive
COc1ccc(NC(=O)C(=O)NCCO)cc1Cl	HTR5A ag 15 | MOR-DOR ag-2 inactive | HTR5A ag conf inactive
Cc1ccccc1CN1C[C@@H]2C[C@@H](c3cnc(N4CCOCC4)s3)N3CCC[C@@]23C1=O	none
COc1ccc(C(=O)N/N=C/c2cc(Br)ccc2O)cc1OC	HTR5A ag 17.4 | MOR-DOR ag-2 inactive | HTR5A ag conf inactive
COC(=O)c1ccccc1NC(=O)CCCCCn1nnc2ccccc2c1=O	none
NC(=O)c1nsc(C(=O)N(c2cccc(F)c2)C(C(=O)NCC2CCCO2)c2cccs2)c1N (stereo not given)	none
NC(=O)NNc1ncc(C(F)(F)F)cc1Cl	none
COc1ccccc1OCC(=O)Nc1cccc(-c2nnc(-c3ccco3)o2)c1	none
COc1ccc(Cl)cc1NC(=O)CSc1nnc(Cc2ccc(C)cc2)c(=O)[nH]1	none (no result: Lipid droplet)
CCOC(=O)N1CCN(C(=O)CCC(=O)N2CCOc3ccc(C)cc32)CC1	HTR5A ag 21 (no result: Lipid droplet) | MOR-DOR ag-2 inactive | HTR5A ag conf inactive
Cc1cccc(C(=O)Nc2sc(C)c(-c3ccccc3)c2C#N)c1	HTR5A ag 16.8 | MOR-DOR ag-2 inactive | HTR5A ag conf inactive
N/C(=N\OC(=O)c1ccc(Cl)cc1[N+](=O)[O-])c1ccccn1	HTR5A ag 25.6 | MOR-DOR ag-2 inactive | HTR5A ag conf inactive
COc1ccc(S(=O)(=O)Nc2ccccc2C(=O)N2CCCC2)cc1OC	none
COc1ccccc1NCC(=O)N/N=C/c1sccc1C	HTR5A ag 26 | MOR-DOR ag-2 inactive | HTR5A ag conf inactive
CCC(C(=O)Nc1ncn[nH]1)(C(F)(F)F)C(F)(F)F	HTR5A ag 18.2 (no result: Lipid droplet) | MOR-DOR ag-2 inactive | HTR5A ag conf inactive
Nc1nc2ccccc2n1CCOc1ccc(F)cc1	none
O=C(CN1CCN(Cc2ccc(F)cc2Cl)C1=O)NCCc1ccccc1	HTR5A ag 15.6 (no result: Lipid droplet) | MOR-DOR ag-2 inactive | HTR5A ag conf inactive
O=C(c1ccccc1)N1N=C(c2cccs2)CC1c1ccccc1O (stereo not given)	none
N/C(Cc1ccc([N+](=O)[O-])cc1)=N\OC(=O)c1ccc([N+](=O)[O-])cc1	HTR5A ag 20.5 | MOR-DOR ag-2 inactive | HTR5A ag conf inactive
CSc1ccc(CNCC2CCCO2)cc1 (stereo not given)	none
O=C(NCCc1c[nH]c2ccccc12)/C(=C\c1cccnc1)NC(=O)c1ccccc1Br	HTR5A ag 21.7 | MOR-DOR ag-2 inactive | HTR5A ag conf inactive
COc1ccc(CSCC(=O)N/N=C/c2ccccc2OCc2ccccc2)cc1	HTR5A ag 22 | MOR-DOR ag-2 inactive | HTR5A ag conf inactive
CC12CCC(=O)N1C(C(=O)Nc1ccc(Br)cc1Cl)CS2 (stereo not given)	none
N/C(Cc1ccc(Cl)cc1)=N\OC(=O)c1ccccc1	none
O=C(Cc1ccc(Cl)cc1)N/N=C1\CCCc2ccccc21	none (no result: Lipid droplet)
CCN(CC)CCCNC(=S)N1CCN(c2nc3ccccc3n2CC)CC1	HTR5A ag 19 (no result: Lipid droplet) | MOR-DOR ag-2 inactive | HTR5A ag conf 46
O=C(O)c1cccc(CN2C(=O)c3ccccc3C2=O)c1	none
CCCC(C)NNC(=O)c1cc2ccccc2[nH]1 (stereo not given)	none (no result: Lipid droplet)
O=C(c1ccc(Cl)c(S(=O)(=O)N2CCCCCC2)c1)N1CCN(c2ccccn2)CC1	HTR5A ag 24.9 | MOR-DOR ag-2 inactive | HTR5A ag conf 31.2
CCOc1ccccc1NC(=S)N(CCOC)C1CCN(C(C)=O)CC1	HTR5A ag 15 | MOR-DOR ag-2 inactive | HTR5A ag conf inactive
Cc1nc(Sc2ccc(Br)cc2)c(C#N)c(C)c1[N+](=O)[O-]	none
O=c1c2ccccc2nc2sc(Nc3cccc(Cl)c3)nn12	none (no result: Lipid droplet)
COC(=O)c1c(C(=O)OC)c2n(c1C)Cc1ccccc1C2	HTR5A ag 15 (no result: Lipid droplet) | MOR-DOR ag-2 inactive | HTR5A ag conf inactive
Cc1c(-n2c(SCC(=O)NC(C)C)nc3ccccc3c2=O)c(=O)n(-c2ccccc2)n1C	none
CCN(CC)c1ccc(N=C2C(=O)Nc3ccccc32)cc1	none
CC1=C(C(=O)OC(C)(C)C)C(c2cccc3ccccc23)NC(=O)N1 (stereo not given)	none
CC(=O)c1ccc(S(=O)(=O)N(C)C(C)CCc2ccco2)cc1 (stereo not given)	none
CCOC(=O)N1CCC(NC(=O)CCC(=O)N2CCOc3ccc(C)cc32)CC1	none (no result: Lipid droplet)
O=C(Nc1ccccc1C(=O)O)c1ccc2ccccc2n1	HTR5A ag 26 (no result: Lipid droplet) | MOR-DOR ag-2 52 | HTR5A ag conf inactive
CN(CCC#N)C(=O)CSc1ncnc2sc(-c3ccccc3)cc12	none (no result: Lipid droplet)
CC(C)CC(=O)Nc1c2c(nn1-c1cccc(Cl)c1)CS(=O)(=O)C2	none
CC1CCC(C(C)C)C(OC(=O)Cn2c(-c3ccc(Br)cc3)[n+](C)c3ccccc32)C1 (stereo not given)	HTR5A ag 17 | MOR-DOR ag-2 50! | HTR5A ag conf inactive
COc1cccc(CNC(=O)CCc2nnc3ccc(NCCCN4CCCC4=O)nn23)c1	HTR5A ag 17 | MOR-DOR ag-2 inactive | HTR5A ag conf inactive
CCOc1ccc(C2/C(=C(\O)c3ccc4c(c3)OCCO4)C(=O)C(=O)N2CCN2CCOCC2)cc1OCC (stereo not given)	none
O=C(Cn1cnc2c(nnn2-c2ccccc2)c1=O)N1CCOCC1	HTR5A ag 27.7 | MOR-DOR ag-2 inactive | HTR5A ag conf inactive
O=C1N[C@@H](Cc2ccccc2)COC(=O)[C@@H](Cc2ccc(F)cc2)CC/C=C/C[C@H]1CC(=O)N(CCO)Cc1ccccc1	none (no result: Lipid droplet)

Screening results as filed in PubChem.
